Experimental data taken from ChEMBL document CHEMBL1909500, “Synthesis and in vitro anticancer activity of 6,7-methylenedioxy (or 5-hydroxy-6-methoxy)-2-(substituted selenophenyl)quinolin-4-one analogs” (Eur J Med Chem, 2011).
Active and inactive are the calls of the source. No cut-off for these calls is given here.

Columns and labels:
RXF 393 = experiment: Anticancer activity against human RXF393 cells after 48 hrs by MTT assay; assay type: functional; conditions: RXF 393, 48 h
Detroit 551 = experiment: Cytotoxicity against human Detroit 551 cells after 48 hrs by MTT assay; assay type: cell-based; conditions: Detroit 551, 48 h
Method in brief: (§1)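 Hep 3B (hepatoma) or Detroit 551 (normal skin) cells, grown at 37 °C and 5% CO₂ in DMEM with 10% FBS, penicillin/streptomycin and 1% L-glutamine, were used in log phase. Cells were exposed to vehicle or compound for 48 h. Growth was read by MTT reduction at 570 nm, and IC50 was calculated.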

K562 = experiment: Anticancer activity against human K562 cells after 48 hrs by MTT assay; assay type: functional; conditions: K562, 48 h
TK-10 = experiment: Anticancer activity against human TK10 cells after 48 hrs by MTT assay; assay type: functional; conditions: TK-10, 48 h
NCI-H460 = experiment: Cytotoxicity against human H460 cells after 48 hrs by MTT assay; assay type: functional, cell-based; conditions: NCI-H460, 48 h
Method in brief: (§2)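 H460 or HL-60 cells were exposed to vehicle or compound for 48 h. Growth was read by MTT reduction at 570 nm, and IC50 was calculated.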

HL-60 [1] = experiment: Cell cycle arrest in human HL60 assessed as cell accumulation in G0/G1 phase at 1 uM after 24 hrs pretreated with pan-caspase inhibitor z-VAD-fmk for 3 hrs by propidium iodide staining-based flow cytometric analysis; assay type: functional; parameters: scale not given: the % may be the effect or the level left
Method in brief: (§3)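 HL-60 cells were preincubated for 3 h with or without the pan-caspase inhibitor z-VAD-fmk, then co-exposed to compound at 1 μM for 24 h. Cells were washed in PBS and fixed overnight in ice-cold 70% ethanol at −20 °C. They were stained for 30 min in the dark with propidium iodide 4 μg/mL, 0.1 mg/ml RNase and 1% Triton X-100. DNA content was read on a FACScan flow cytometer.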

T47D = experiment: Anticancer activity against human T47D cells after 48 hrs by MTT assay; assay type: functional
HL-60 [2] = experiment: Growth inhibition of human HL60 cells after 24 to 48 hrs by trypan blue exclusion assay; assay type: functional, cell-based
Method in brief: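 HL-60 cells were given the indicated concentrations for 24 h and 48 h. Viable cells were counted by trypan blue exclusion. Values are mean ± SD of four independent experiments.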

MDA-MB-468 = experiment: Anticancer activity against human MDA-MB-468 cells after 48 hrs by MTT assay; assay type: functional; conditions: MDA-MB-468, 48 h
HL-60 [3] = experiment: Induction of apoptosis in human HL60 cells assessed as cell shrinkage at 1 uM after 24 hrs; assay type: functional, cell-based
Method in brief: (§4)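 HL-60 cells were exposed to 1 μM for 24 h. Apoptotic morphology, scored as cell shrinkage and apoptotic bodies, was examined by microscopy at 200×.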

SF-295 = experiment: Anticancer activity against human SF295 cells after 48 hrs by MTT assay; assay type: functional; conditions: SF-295, 48 h
HL-60 [4] = experiment: Induction of apoptosis in human HL60 cells assessed as formation of apoptotic bodies at 1 uM after 24 hrs; assay type: functional, cell-based; method in brief: as §4
NCI-H522 = experiment: Anticancer activity against human NCI-H522 cells after 48 hrs by MTT assay; assay type: functional; conditions: NCI-H522, 48 h
OVCAR-3 = experiment: Anticancer activity against human OVCAR3 cells after 48 hrs by MTT assay; assay type: functional; conditions: OVCAR-3, 48 h
EKVX = experiment: Anticancer activity against human EKVX cells after 48 hrs by MTT assay; assay type: functional
SK-OV-3 = experiment: Anticancer activity against human SKOV3 cells after 48 hrs by MTT assay; assay type: functional; conditions: SK-OV-3, 48 h
OVCAR-4 = experiment: Anticancer activity against human OVCAR4 cells after 48 hrs by MTT assay; assay type: functional; conditions: OVCAR-4, 48 h
786-0 = experiment: Anticancer activity against human 786-0 cells after 48 hrs by MTT assay; assay type: functional; conditions: 786-0, 48 h
OVCAR-5 = experiment: Anticancer activity against human OVCAR5 cells after 48 hrs by MTT assay; assay type: functional; conditions: OVCAR-5, 48 h
BT-549 = experiment: Anticancer activity against human BT549 cells after 48 hrs by MTT assay; assay type: functional; conditions: BT-549, 48 h
KM12 = experiment: Anticancer activity against human KM12 cells after 48 hrs by MTT assay; assay type: functional; conditions: KM12, 48 h
HL-60 [5] = experiment: Cell cycle arrest in human HL60 assessed as cell accumulation in G2/M phase at 1 uM after 24 hrs pretreated with pan-caspase inhibitor z-VAD-fmk for 3 hrs by propidium iodide staining-based flow cytometric analysis; assay type: functional; parameters: scale not given: the % may be the effect or the level left; method in brief: as §3
[6] = Cytotoxicity against human Hep3B cells after 48 hrs by MTT assay; assay type: functional, cell-based, Hep 3B2; method in brief: as §1
HL-60 [7] = experiment: Cytotoxicity against human HL60 cells after 48 hrs by MTT assay; assay type: functional, cell-based; conditions: HL-60, 48 h; method in brief: as §2
MCF7 = experiment: Anticancer activity against human MCF7 cells after 48 hrs by MTT assay; assay type: functional; conditions: MCF7, 48 h
HL-60(TB) = experiment: Anticancer activity against human HL-60(TB) cells after 48 hrs by MTT assay; assay type: functional; conditions: HL-60, 48 h
HCT-15 = experiment: Anticancer activity against human HCT15 cells after 48 hrs by MTT assay; assay type: functional; conditions: HCT-15, 48 h
SK-MEL-28 = experiment: Anticancer activity against human SK-MEL-28 cells after 48 hrs by MTT assay; assay type: functional; conditions: SK-MEL-28, 48 h
MDA-MB-231 = experiment: Anticancer activity against human MDA-MB-231 cells after 48 hrs by MTT assay; assay type: functional; conditions: MDA-MB-231, 48 h
DU-145 = experiment: Anticancer activity against human DU145 cells after 48 hrs by MTT assay; assay type: functional; conditions: DU-145, 48 h
SW-620 = experiment: Anticancer activity against human SW620 cells after 48 hrs by MTT assay; assay type: functional; conditions: SW-620, 48 h
[8] = read-out: pLC50 (the source's name) (converted)

Cc1ccc(-c2cc(=O)c3cc4c(cc3[nH]2)OCO4)[se]1
GI50 (RXF 393): 229 nM | CC50 (RXF 393; [8]): > 100000 nM | TGI (RXF 393; read-out: pTGI (converted)): 589 nM | IC50 (Detroit 551): > 25000 nM | GI50 (K562): 282 nM | CC50 (K562; [8]): > 100000 nM | TGI (K562; read-out: pTGI): > 100000 nM | GI50 (TK-10): 10000 nM | CC50 (TK-10; [8]): > 100000 nM | TGI (TK-10; read-out: pTGI): > 100000 nM | IC50 (NCI-H460): 400 nM | Activity (HL-60 [1]): 8.3% | GI50 (T47D): 871 nM | CC50 (T47D; [8]): > 100000 nM | TGI (T47D; read-out: pTGI): > 100000 nM | growth inhibition (GI) (HL-60 [2]): Dose-dependent effect | GI50 (MDA-MB-468): 562 nM | CC50 (MDA-MB-468; [8]): > 100000 nM | TGI (MDA-MB-468; read-out: pTGI): > 100000 nM | Activity (HL-60 [3]): Active | GI50 (SF-295): 347 nM | CC50 (SF-295; [8]): > 100000 nM | TGI (SF-295; read-out: pTGI): > 100000 nM | Activity (HL-60 [4]): Active | GI50 (NCI-H522): 288 nM | CC50 (NCI-H522; [8]): > 100000 nM | TGI (NCI-H522; read-out: pTGI (converted)): 537 nM | GI50 (OVCAR-3): 240 nM | TGI (OVCAR-3; read-out: pTGI (converted)): 457 nM | GI50 (EKVX): 617 nM | CC50 (EKVX; [8]): > 100000 nM | TGI (EKVX; read-out: pTGI): > 100000 nM | GI50 (SK-OV-3): 347 nM | CC50 (SK-OV-3; [8]): > 100000 nM | TGI (SK-OV-3; read-out: pTGI): > 100000 nM | GI50 (OVCAR-4): 575 nM | CC50 (OVCAR-4; [8]): > 100000 nM | TGI (OVCAR-4; read-out: pTGI): > 100000 nM | GI50 (786-0): 427 nM | CC50 (786-0; [8]): > 100000 nM | TGI (786-0; read-out: pTGI): > 100000 nM | GI50 (OVCAR-5): 1700 nM | CC50 (OVCAR-5; [8]): > 100000 nM | TGI (OVCAR-5; read-out: pTGI): > 100000 nM | GI50 (BT-549): 447 nM | CC50 (BT-549; [8]): > 100000 nM | TGI (BT-549; read-out: pTGI): > 100000 nM | GI50 (KM12): 263 nM | CC50 (KM12; [8]): > 100000 nM | TGI (KM12; read-out: pTGI): > 100000 nM | Activity (HL-60 [5]): 55.5% | IC50 [6]: 200 nM | IC50 (HL-60 [7]): 300 nM | GI50 (MCF7): 324 nM | CC50 (MCF7; [8]): > 100000 nM | TGI (MCF7; read-out: pTGI): > 100000 nM | GI50 (HL-60(TB)): 204 nM | CC50 (HL-60(TB); [8]): 933 nM | TGI (HL-60(TB); read-out: pTGI (converted)): 437 nM | GI50 (HCT-15): 339 nM | CC50 (HCT-15; [8]): > 100000 nM | TGI (HCT-15; read-out: pTGI): > 100000 nM | GI50 (SK-MEL-28): 794 nM | CC50 (SK-MEL-28; [8]): > 100000 nM | TGI (SK-MEL-28; read-out: pTGI): > 100000 nM | GI50 (MDA-MB-231): 501 nM | CC50 (MDA-MB-231; [8]): > 100000 nM | TGI (MDA-MB-231; read-out: pTGI): > 100000 nM | GI50 (DU-145): 302 nM | CC50 (DU-145; [8]): > 100000 nM | TGI (DU-145; read-out: pTGI): > 100000 nM | GI50 (SW-620): 407 nM | CC50 (SW-620; [8]): > 100000 nM | TGI (SW-620; read-out: pTGI): > 100000 nM
